The target of experiment [1] is Protein arginine N-methyltransferase 3 (Homo sapiens, UniProt O60678). Kind of experiment: Inhibition of PRMT3 assessed as hydrolysis of S-adenosyl-L-homocysteine after 2 mins by SAHH-coupled fluorescence assay. The gist of the method: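 Enzyme-coupled fluorescence readout. Methyltransfer product SAH is converted to homocysteine by SAHH in the presence of adenosine deaminase, and homocysteine is detected with the thiol-sensitive dye ThioGlo. Buffer is 25 mM potassium phosphate pH 7.5 with 1 mM EDTA, 2 mM MgCl2 and 0.01% Triton X-100, plus 5 μM SAHH, 0.3 U/mL deaminase, 25 μM SAM and 15 μM ThioGlo. PRMT3 is at 500 nM. Inhibitor (4 nM–16 μM) is preincubated 2 min, then 10 μM H4(1–24) peptide starts the reaction. Fluorescence is followed for 20 min at ex 360/em 528 nm and background-corrected. IC50 is fitted from two independent experiments.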
Chain of Protein arginine N-methyltransferase 3 (O60678 whole entry): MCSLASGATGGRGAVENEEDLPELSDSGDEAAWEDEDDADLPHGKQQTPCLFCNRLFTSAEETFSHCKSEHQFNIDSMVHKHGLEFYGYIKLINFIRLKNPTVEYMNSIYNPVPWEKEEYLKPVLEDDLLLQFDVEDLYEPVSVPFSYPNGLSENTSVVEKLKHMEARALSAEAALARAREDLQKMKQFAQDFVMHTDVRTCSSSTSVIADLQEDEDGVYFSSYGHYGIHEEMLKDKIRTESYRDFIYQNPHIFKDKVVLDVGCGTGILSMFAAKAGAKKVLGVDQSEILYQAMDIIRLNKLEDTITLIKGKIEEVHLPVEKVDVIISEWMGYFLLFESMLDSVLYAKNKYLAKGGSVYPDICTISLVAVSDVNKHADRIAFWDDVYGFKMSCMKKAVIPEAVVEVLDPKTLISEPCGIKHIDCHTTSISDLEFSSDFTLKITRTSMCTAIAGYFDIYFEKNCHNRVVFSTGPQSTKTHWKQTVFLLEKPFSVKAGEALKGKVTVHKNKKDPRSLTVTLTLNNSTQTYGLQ

For experiment [2], the system named is MDA-MB-231. Kind of experiment: Cytotoxicity against human MDA-MB-231 cells assessed as cell viability after 48 hrs by MTT assay. The format is functional, cell-based. The following applies: MDA-MB-231, 48 h. A general note: Formazan colour is commonly taken as a measure of viable cells.
For experiment [3], the target named is Histone-lysine N-methyltransferase SUV39H2 (Homo sapiens, UniProt Q9H5I1). The experiment can be described thus: Inhibition of SUV39H2 assessed as hydrolysis of S-adenosyl-L-homocysteine after 2 mins by SAHH-coupled fluorescence assay. The gist of the method: (§1)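 Same coupled ThioGlo readout (25 mM potassium phosphate pH 7.5, 25 μM SAM, 5 μM SAHH, adenosine deaminase), 4 nM–16 μM inhibitor with 2 min preincubation, 20 min fluorescence at 360/528 nm. Enzyme and substrate by target: SETD7 200 nM with 100 μM H3(1–25); SETD8 250 nM with 500 μM H4(1–24); SUV39H2 100 nM with 200 μM H3K9Me1(1–15).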
Chain of Histone-lysine N-methyltransferase SUV39H2 (Q9H5I1 whole entry): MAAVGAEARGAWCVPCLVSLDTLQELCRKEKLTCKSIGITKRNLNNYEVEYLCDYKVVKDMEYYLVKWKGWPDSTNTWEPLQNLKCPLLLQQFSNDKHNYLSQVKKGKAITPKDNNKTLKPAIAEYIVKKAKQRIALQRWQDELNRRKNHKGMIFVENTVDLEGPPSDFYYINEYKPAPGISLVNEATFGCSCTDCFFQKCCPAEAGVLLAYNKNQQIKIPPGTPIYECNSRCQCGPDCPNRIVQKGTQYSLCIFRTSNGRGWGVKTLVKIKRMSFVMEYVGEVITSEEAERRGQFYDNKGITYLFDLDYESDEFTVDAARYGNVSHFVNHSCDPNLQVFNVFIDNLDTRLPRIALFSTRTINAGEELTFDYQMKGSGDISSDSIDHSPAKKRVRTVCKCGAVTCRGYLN

Experiment [4] addresses T1, Histone-lysine N-methyltransferase SETD7 (Homo sapiens, UniProt Q8WTS6).
T1 sequence (Q8WTS6 whole entry): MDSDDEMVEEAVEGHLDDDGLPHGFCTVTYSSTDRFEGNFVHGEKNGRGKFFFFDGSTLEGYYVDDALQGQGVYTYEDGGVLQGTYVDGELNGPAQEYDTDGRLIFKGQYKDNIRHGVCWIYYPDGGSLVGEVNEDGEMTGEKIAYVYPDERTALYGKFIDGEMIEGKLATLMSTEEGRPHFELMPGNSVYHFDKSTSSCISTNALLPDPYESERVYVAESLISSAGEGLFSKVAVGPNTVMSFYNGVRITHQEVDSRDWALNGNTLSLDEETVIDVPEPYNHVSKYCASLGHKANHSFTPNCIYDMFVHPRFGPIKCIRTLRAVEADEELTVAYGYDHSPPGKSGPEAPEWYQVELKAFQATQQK
Kind of experiment: Inhibition of SETD7 assessed as hydrolysis of S-adenosyl-L-homocysteine after 2 mins by SAHH-coupled fluorescence assay. The essentials: as §1

For experiment [5], the target named is T2, N-lysine methyltransferase KMT5A (Homo sapiens, UniProt Q9NQR1).
T2 sequence (Q9NQR1 whole entry): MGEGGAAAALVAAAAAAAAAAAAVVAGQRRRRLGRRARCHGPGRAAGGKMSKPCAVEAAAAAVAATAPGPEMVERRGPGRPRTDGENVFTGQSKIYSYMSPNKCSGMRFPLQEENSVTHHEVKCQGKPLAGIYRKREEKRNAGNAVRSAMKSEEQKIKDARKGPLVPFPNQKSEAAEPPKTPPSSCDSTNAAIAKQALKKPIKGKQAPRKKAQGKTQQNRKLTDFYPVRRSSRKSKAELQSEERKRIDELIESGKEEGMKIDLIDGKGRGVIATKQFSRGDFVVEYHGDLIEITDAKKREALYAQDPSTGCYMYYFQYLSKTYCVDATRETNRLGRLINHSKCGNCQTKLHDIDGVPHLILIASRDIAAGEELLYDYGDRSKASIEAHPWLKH
The experiment can be described thus: Inhibition of SETD8 assessed as hydrolysis of S-adenosyl-L-homocysteine after 2 mins by SAHH-coupled fluorescence assay. The essentials:
as §1

The target in experiment [6] is T3, Histone-lysine N-methyltransferase EHMT1 (Homo sapiens, UniProt Q9H9B1).
T3 sequence (Q9H9B1 whole entry): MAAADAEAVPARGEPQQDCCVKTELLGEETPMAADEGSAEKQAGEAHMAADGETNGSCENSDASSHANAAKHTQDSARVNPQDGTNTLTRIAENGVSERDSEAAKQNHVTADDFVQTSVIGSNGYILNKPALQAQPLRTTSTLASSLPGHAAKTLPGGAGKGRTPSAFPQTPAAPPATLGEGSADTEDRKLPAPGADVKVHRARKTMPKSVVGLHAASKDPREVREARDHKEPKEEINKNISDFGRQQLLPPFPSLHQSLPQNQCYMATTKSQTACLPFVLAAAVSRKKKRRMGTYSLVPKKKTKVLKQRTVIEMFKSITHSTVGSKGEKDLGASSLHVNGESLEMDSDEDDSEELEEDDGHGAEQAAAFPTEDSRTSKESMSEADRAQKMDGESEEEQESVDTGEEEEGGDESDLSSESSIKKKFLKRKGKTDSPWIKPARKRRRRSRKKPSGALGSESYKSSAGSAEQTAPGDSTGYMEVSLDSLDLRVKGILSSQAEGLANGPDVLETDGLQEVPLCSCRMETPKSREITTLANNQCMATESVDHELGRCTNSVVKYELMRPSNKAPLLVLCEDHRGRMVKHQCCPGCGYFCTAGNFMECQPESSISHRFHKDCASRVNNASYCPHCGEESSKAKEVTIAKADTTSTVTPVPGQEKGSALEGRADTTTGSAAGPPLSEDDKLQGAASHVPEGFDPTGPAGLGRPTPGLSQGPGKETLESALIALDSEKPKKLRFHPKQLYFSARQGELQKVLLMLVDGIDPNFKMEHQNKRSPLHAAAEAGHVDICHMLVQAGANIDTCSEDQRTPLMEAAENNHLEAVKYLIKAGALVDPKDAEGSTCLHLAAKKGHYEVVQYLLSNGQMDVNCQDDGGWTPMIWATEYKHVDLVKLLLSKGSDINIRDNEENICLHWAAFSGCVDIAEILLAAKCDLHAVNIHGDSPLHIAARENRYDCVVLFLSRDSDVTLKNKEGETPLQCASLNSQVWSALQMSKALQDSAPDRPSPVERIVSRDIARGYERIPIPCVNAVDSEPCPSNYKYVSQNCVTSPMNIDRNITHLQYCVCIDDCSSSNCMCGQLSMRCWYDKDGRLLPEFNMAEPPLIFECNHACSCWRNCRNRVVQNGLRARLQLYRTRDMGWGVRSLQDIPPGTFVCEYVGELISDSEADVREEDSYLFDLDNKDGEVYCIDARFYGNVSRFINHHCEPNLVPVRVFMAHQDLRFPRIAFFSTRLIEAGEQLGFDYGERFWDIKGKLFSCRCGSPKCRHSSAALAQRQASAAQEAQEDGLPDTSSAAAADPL
Kind of experiment: Inhibition of GLP assessed as hydrolysis of S-adenosyl-L-homocysteine after 2 mins by SAHH-coupled fluorescence assay. The gist of the method:
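GLP at 100 nM was tested by SAHH/adenosine deaminase/ThioGlo coupling in pH 7.5 potassium phosphate buffer with EDTA, MgCl2, Triton X-100 and 25 μM SAM. Inhibitor (4 nM–16 μM) was preincubated 2 min before adding 20 μM H3(1–25). Fluorescence rise (360/528 nm) was tracked 20 min and background-subtracted. IC50 from two independent experiments.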

Take `COc1cc2c(NC3CCN(C4CCCCC4)CC3)nc(N3CCCN(C(C)C)CC3)nc2cc1OCCCN1CCCCC1`: the concentration for half-maximal inhibition (IC50) – broadly, the concentration that inhibits the measured activity by half – in experiment [1] is greater than 10 µM; in experiment [3], greater than 10 µM; in experiment [4] it was greater than 10 µM; in experiment [5], greater than 10 µM; in experiment [6], less than 0.015 µM. In experiment [2], the EC50 (commonly the midpoint of the concentration-response curve) was found to be 3.3 µM.

The record behind these values is ChEMBL document CHEMBL1828613, “Optimization of cellular activity of G9a inhibitors 7-aminoalkoxy-quinazolines” (J Med Chem, 2011).
